High-throughput results (PubChem BioAssay)
A selection: hits, their analogues and other compounds. The true share with any hit is near 3.7%.
KCNK9 inh – inhibitors of human KCNK9 two-pore domain potassium channel; Q9NPC2; HEK293 KCNK9, FluxOR thallium flux fluorescence; stronger effect = lower value; B-score at 10 µM; hit rate 1.2% among 310,000; AID 488922;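 active = ratio B-score over 3 SD below the library mean, with starting fluorescence within 5 SD of its mean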;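 also: negative B-score means less thallium flux so channel inhibition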
hERG protect – hERG (human) protection from proarrhythmic block | Q12809 | CHO-hERG, FluxOR thallium flux, dofetilide IC70 present | activation (rescue from dofetilide block), less the hit threshold, % at 10 µM | hit rate 0.51% among 310,000 | AID 1511;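 active = activation above the mean of controls blocked by dofetilide plus 5 SD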;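 also: thallium influx through hERG after potassium depolarization seen as dye fluorescence rise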
Kir21 block – blocks the mouse Kir2.1 inward-rectifier potassium channel | HEK293-Kir2.1, FluxOR thallium flux fluorescence; stronger effect = lower value | B-score at 10 µM | hit rate 0.85% among 310,000 | AID 1672;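 active = fluorescence ratio B-score at or below minus 3 SD of library scores, with starting-brightness B-score within 2 SD, cut at about -4.2 in these data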;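 also: channel flux triggered by added potassium and thallium sulfate stimulus; B-score of peak minus minimum fluorescence over baseline after thallium stimulus; more negative B-score means stronger Kir2.1 block with less thallium influx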
KCNQ1 pot – human KCNQ1 channel potentiation or activation; hit rate 0.35% among 310,000; CHO-K1 KCNQ1, thallium flux FluxOR fluorescence; stronger effect = higher value; B-score at 10 µM; P51787;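 active = fluorescence ratio B-score, a plate-corrected score, at least three library SD, with initial intensity B-score within 5 SD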
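Doses: Single concentration per compound, DMSO matched to controls | Test system: KCNQ1-transfected CHO-K1 cells | Timing: 90 min dye loading and 20 min compound exposure, both at room temperature | Measured by: Kinetic FluxOR thallium fluorescence, 10-s 1-Hz baseline, 110-s post-stimulus read | Medium: Assay buffer with matched DMSO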
KCNQ1 inh – blocks the human KCNQ1 potassium channel; B-score at 10 µM; P51787; CHO-K1 KCNQ1, FluxOR thallium flux fluorescence; stronger effect = higher value; hit rate 1.3% among 310,000;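 active = compounds whose thallium flux B-score, printed positive for inhibition, exceeds three library SD while starting fluorescence stays within three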;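 also: channel opened by potassium depolarization with thallium stimulus after 20 min compound exposure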
KCNK3 block – human KCNK3 channel inhibition, primary screen; O14649; CHO-KCNK3 thallium flux, FluxOR fluorescence; stronger effect = lower value; AID 602410; B-score at 10 µM; hit rate 0.84% among 340,000;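 active = B-score under library mean minus 4 SD, starting fluorescence ratio at most library mean plus 5 SD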;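 also: more negative B-score means stronger inhibition of thallium flux through KCNK3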
KCNQ1 inh valid – human KCNQ1 channel inhibition, validation assay | shares compounds with KCNQ1 inh | KCNQ1 cell line, FluxOR thallium flux fluorescence | inhibition, % at 10 µM | hit rate 93% among 1,600 | AID 588353;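 active = primary screen active, with duplicate mean exceeding buffer control mean plus 3 SD of buffer wells, cut at about 28% in these data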;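 also: 0% = buffer control ratio and 100% = XE991 inhibitor control ratio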
CHO Tl flux – KCNQ1 inhibitor counter-screen hit in parental CHO cells; shares compounds with KCNQ1 inh; parental CHO-K1, FluxOR thallium flux fluorescence ratio; stronger effect = lower value; zero means no signal rise above baseline; fluorescence ratio (Tl flux) at 10 µM; hit rate 21% among 1,600; AID 588366;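 active = mean of duplicate thallium-flux fluorescence ratios in parental host cells more than 5 SD below the buffer control mean, cut at about 0.38 in these data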;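 also: ratio is peak minus minimum fluorescence divided by baseline fluorescence; actives read low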
KCNQ1 APC inh – human KCNQ1 inhibition validated by electrophysiology; calls only at 10 µM; shares compounds with KCNQ1 inh; hit rate 20% among 490; KCNQ1-CHO cells, automated patch clamp current;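 active = KCNQ1 current drop exceeding 3 SD of negative control wells, seen in both duplicate runs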;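 also: steady state current during a 2 s step from -80 to +40 mV; negative values mean current inhibition and positive values mean potentiation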
KCNQ2 inh – selectivity of KCNQ1 inhibitors: inhibition of rat KCNQ2 channel | shares compounds with KCNQ1 inh | KCNQ2 cells, FluxOR thallium flux fluorescence | inhibition, % at 10 µM | hit rate 71% among 1,600 | AID 651746;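 active = mean percent inhibition of the KCNQ2 thallium signal more than 5 SD above the buffer-only control wells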;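 also: KCNQ2 expressed in CHO cells; 0% = buffer control wells and 100% = XE-991 inhibitor control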
KCNQ1-KCNE1 inh – human KCNQ1/KCNE1 inhibition in KCNQ1 specificity screen | shares compounds with KCNQ1 inh | KCNQ1/KCNE1 cells, FluxOR thallium flux fluorescence | inhibition, % at 10 µM | hit rate 77% among 1,600 | AID 652147;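 active = mean percent inhibition of duplicate wells above the buffer-only control mean plus 3 SD of those controls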;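 also: 0% = buffer only wells and 100% = XE-991 inhibitor control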
The depositor's hits bear a star; i = inactive; . = no result shown; + = active, no number.

SMILES	KCNK9 inh	hERG protect	Kir21 block	KCNQ1 pot	KCNQ1 inh	KCNK3 block	KCNQ1 inh valid	CHO Tl flux	KCNQ2 inh	KCNQ1-KCNE1 inh	others
CCCCn1c(N)c(N(CC)C(=O)c2ccc(Cl)c(Cl)c2)c(=O)[nH]c1=O	i	0	0.03	i	i	i	.	.	.	.
O=C(CCN1CCCC1Cc1ccccc1)c1ccc2c(c1)OCCO2 (stereo unspecified)	i	-11	-0.19	i	7*	i	82*	0.42	78%*	100%*
CC(C)N1CCc2c(sc(NC(=S)NC(=O)c3ccccc3)c2C#N)C1	i	-16	-3.5	i	7*	i	0	0.5	i	48%*
O=C(Nc1ccccc1F)Nc1cccc2ccc(O)cc12	i	-10	2.3	i	9*	i	80*	0.54	64%*	i
O=C(Nc1ccc(Br)cc1)Nc1ccccc1F	i	-5	0.85	i	7*	i	52*	0.53	i	i
O=C(NCCc1csc(-c2ccc(Cl)cc2)n1)c1ccco1	i	-15	-0.11	i	i	i	.	.	.	.
CC(CCc1ccccc1)NC(=O)CSc1ccccn1 (stereo unspecified)	i	-8	-3.1	i	i	i	.	.	.	.
CCN(CC)c1ccc(Nc2nc(N3CCOCC3)c3ccccc3n2)cc1	i	-14	-0.78	i	8*	i	112*	0.4	117%*	100%*	KCNQ1 APC inh=i
Cc1oc2cc3oc(=O)c(CCC(=O)NCc4ccccn4)c(C)c3cc2c1C	i	-6	-0.99	i	i	i	.	.	.	.
CCOc1nc(Nc2ccc(OC)c(Cl)c2)nc(N2CCN(c3ccc(OC)cc3)CC2)n1	i	-11	-1	i	7*	i	114*	0.48	79%*	144%*	KCNQ1 APC inh=i
COc1ccc(S(N)(=O)=O)cc1C(=O)NC1CCCc2ccccc21 (stereo unspecified)	i	-4	-0.5	i	i	i	.	.	.	.
Cc1ccc(N(CC(=O)Nc2cc(Cl)ccc2Oc2ccccc2)S(C)(=O)=O)c(C)c1	i	-8	0.92	i	i	i	.	.	.	.
Fc1ccccc1N1CCN(c2nc3ccccc3n3nnnc23)CC1	i	-8	-0.04	i	7*	i	76*	0.44	71%*	84%*
CCOC(=O)C1=NN(C(=O)c2ccco2)C2(CC2)C1	i	-2	-0.11	i	i	i	.	.	.	.
COc1cccc(-c2csc(N3CCN(C(=S)NCC(C)C)CC3)n2)c1	i	-6	0.14	i	i	i	.	.	.	.
Cc1nc(NC(=O)c2ccccc2)sc1-c1csc(NCc2ccccc2)n1	i	-19	-0.31	i	i	i	.	.	.	.
CCCC(=O)N1CC(=O)Nc2ccc(C)cc2C1c1ccccc1 (stereo unspecified)	i	-3	-0.78	i	i	i	.	.	.	.
CCC(c1nnnn1C(C)(C)C)N(Cc1ccco1)Cc1cc2cccc(C)c2[nH]c1=O (stereo unspecified)	i	-5	-0.39	i	i	i	.	.	.	.
CC(NS(=O)(=O)OCC(Cl)(Cl)Cl)c1ccc(Br)cc1 (stereo unspecified)	i	-20	-7.1*	i	7*	i	126*	0.41	73%*	104%*	KCNQ1 APC inh=i
NCCOc1ccc(C23CC4CC(CC(C4)C2)C3)cc1	i	-22	-4.7*	i	7*	i	147*	0.64	i	i	KCNQ1 APC inh=+
